An excerpt weighted towards active compounds, which were near 1.7% of everything screened.
F508del corr = F508del CFTR correction, initial screen, CFBE line, single point; activity (quench increase), % at 7.58 µM; CFBE cells, YFP halide quenching; stimulated with forskolin plus potentiator P3; % fluorescence drop versus neutral controls; AID 720511, 2013; 350,000 compounds, 0.36% hits;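 active means mean added fluorescence quench of at least 8% versus neutral control, with both replicates also reaching 8%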;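 further: cells transiently co-express mutant CFTR-F508del with the halide-sensitive YFP; corrector assay measuring rescue of mutant channel to the surface after 24 h compound exposure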
CaV13 ICDI inh = Disruptors of the CACNA1D IQ motif to Ca2+-dependent inactivation inhibitor domain association, primary screening, Förster resonance energy transfer in intact living …; AID 743397; HEK cells, CFP/YFP FRET ICDI-IQ, plate reader, 10 min; percent FRET-ratio fall versus neutral wells; inhibition, % at 12.3 µM; 340,000 compounds, 0.098% hits;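 active means mean replicate inhibition of at least 30% and at least 1% of replicates passing that level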;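 further: 0% = median of the neutral control wells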
Cneo AK release = Cryptococcus neoformans cell lysis inducers, primary screen, AK release luminescence, single concentration; lysis activity, % at 15 µM; C. neoformans lysis, adenylate kinase release luminescence, 4 h; normalised: neutral wells 0, clomiphene wells 100; 360,000 compounds, 0.2% hits; AID 651654, 2012;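 active means mean lysis activity across replicates of at least 80%, whatever share of replicates individually reach that level; inactive means mean lysis activity below 80%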
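Material – log-phase Cryptococcus neoformans yeast cells · Input – 5 × 10^6 yeast cells/mL · Medium – fresh YPD growth medium · Doses – single compound concentration per well · Timing – static 4 h at 37 °C with compound, 1 h detection · Detection – adenylate kinase release luminescence · Read-out – signal increase indicating cell lysis · Control set – Clomiphene as positive lysis control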
rRNA inh HTS = reduced GFP signal of wild-type E. coli, primary screen, bacterial rRNA inhibitor project, GFP/RFP fluorescence, OD600, single point; 350,000 compounds, 1.6% hits; E. coli WT GFP vs humanized-ribosome RFP mutants, 24 h; active compounds read low; DMSO median 0, no signal -100; GFP signal change (wild-type ribosome), % (no concentration beside the values);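 active means significant combined selectivity score with lowered wild-type GFP, culture density cut under 30%, mutant RFP and density less affected; inactive means any of these conditions unmet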
Numbers without * were called inactive; nt = no result given; ! = not active in a repeat.

SMILES	F508del corr	CaV13 ICDI inh	Cneo AK release	rRNA inh HTS
COc1cc(/C=C/C(=O)OCC(=O)N2CCC(Cc3ccccc3)CC2)ccc1O	nt	-16	-2	-32*
CC(C)CC#Cc1cnc2c(c1)C(=O)N([C@@H](C)CO)C[C@H](C)[C@H](CN(C)C(=O)c1ccc(F)cc1)O2	-2	nt	0	3
COc1ccccc1C(=O)Nc1ccc2c(c1)nc(CCNC(=O)c1ccco1)n2C	10*	-3	-1	-1
CC(C)c1c(C(=O)N/N=C/c2c[nH]c3ccccc23)nnn1-c1nonc1N	1	-1	-1	-18*
CCCNC(=O)N1C[C@@H]2[C@H](c3ccccc31)[C@@H](CO)N2Cc1ccc(OC)cc1	0	nt	-1	-1
Cc1cc(C)c(-n2c(SCc3nc4ccccc4s3)n[nH]c2=O)c(C)c1	-2	-4	nt	-24*
Cc1cc(Cl)ccc1C(=O)C1CCCN(C(=O)c2cc(C(C)C)no2)C1 (stereo not drawn)	1	7	3	-37*
COc1ccccc1S(=O)(=O)Cc1ccc(C(=O)N2CCCC2)o1	1	0	5	-1
Cc1ccc(CNC(=O)COC(=O)Cn2nc(C)c([N+](=O)[O-])c2C)cc1	nt	-5	0	9
O=C(C1CCCC1)N1CC(=O)N2[C@H](CO)[C@H](c3ccc(-c4ccccc4F)cc3)[C@@H]2C1	-1	nt	nt	-3
CC(C)(Cc1ccc(O)cc1)NC(=O)CC(=O)N/N=C/c1ccc([N+](=O)[O-])cc1	-3	-4	nt	-17*
CCC(=O)Nc1ccc2c(c1)C(=O)N(C)[C@@H]1CC[C@@H](CC(=O)Nc3cccc(OC)c3)O[C@H]1CO2	-3	nt	0	1
Cc1[nH]c2ccccc2c1C(=O)CSc1nc2ccccc2[nH]1	0	-8	-1	-28*
Nc1c2c(nc3ccccc13)CCCC2	16*!	-4	-1	nt
O=C(Nc1ccccc1)N1CCCCN2[C@H](C1)[C@H](c1ccc(C#CC3CC3)cc1)[C@@H]2CO	-1	nt	108*	5
Cc1cccc(S(=O)(=O)N2CC[C@@H]3[C@@H](CO)Nc4ccc(C#Cc5ccccc5F)cc4[C@@H]32)c1	-1	nt	12	-2
COc1ccc(N=Nc2cc(C)c(O)c(CN3CCCCC3)c2)cc1	-2	-15	-9	-27*
CN(C)C(=O)c1cccc(-c2ccccc2[C@H]2[C@H](C#N)N(C(=O)C3CCCC3)[C@H]2CO)c1	-2	nt	nt	9
CCOc1ccc2nc(NCCNC(=O)CC)c(C#N)cc2c1	nt	33*	2	nt
Cc1cccc(Nc2nc(-c3ccc(F)cc3)cs2)n1	8	-4	3	-18*
CC(C)NC(=O)N(C)C[C@H]1Oc2ncc(C#Cc3ccccc3F)cc2C(=O)N([C@H](C)CO)C[C@@H]1C	-1	nt	-3	3
CCn1c(CCc2ccccc2)nc2ccccc21	-3	-21	-2	-23*
COC(=O)[C@@H](NS(=O)(=O)c1cc(Br)ccc1Br)C(C)C	2	-7	-3	-26*
CN(C)C(=O)COC(=O)/C=C/c1cn(-c2ccccc2)nc1-c1cccs1	-3	4	nt	-32*
COc1cc(OC)c(C=CC(=O)c2ccccc2O)c(OC)c1	1	-5	-1	9
SMILES	F508del corr	CaV13 ICDI inh	Cneo AK release	rRNA inh HTS
CC1(C(=O)NNC(=O)C2CCCCC2)CC1(Cl)Cl (stereo not drawn)	1	-5	2	-27*
COc1ccc(NC(=O)Nc2ccc3c(c2)C(=O)N([C@H](C)CO)C[C@@H](C)[C@@H](CN(C)S(=O)(=O)c2ccc(Cl)cc2)OCCCC[C@H](C)O3)cc1	-2	nt	96*	5
O=C1[C@@H](Cc2ccc(C(F)(F)F)cc2)CCn2cc(nn2)COC[C@@H]2CCCCN12	nt	nt	nt	-2
Cc1noc(C)c1S(=O)(=O)N(C)C[C@H]1Oc2c(NC(=O)c3cnccn3)cccc2C(=O)N([C@@H](C)CO)C[C@H]1C	1	nt	1	1
Cc1noc(C)c1NC(=O)N(C)C[C@H]1OCCCC[C@@H](C)Oc2ccc(NS(=O)(=O)c3cn(C)cn3)cc2C(=O)N([C@@H](C)CO)C[C@@H]1C	-3	nt	-2	3
CCOC(=O)[C@]12CCCC=C1N(Cc1ccccc1)C(=O)[C@H](CC(=O)NCCc1ccccc1OC)C2	0	nt	nt	-21*
c1ccc(OCCn2c(-c3ccco3)nc3ccccc32)cc1	1	-6	7	-46*
CN1CCN(C(=O)[C@@H]2[C@@H](CO)[C@@H]3Cn4c(ccc(-c5cncnc5)c4=O)[C@@H]3N2CC2CC2)CC1	nt	nt	-3	1
COc1ccc(C2=Nn3c(nnc3-c3ccccc3F)SC2)cc1OC1CCCC1	13*	-6	0	-37
C[C@@H]1CN([C@@H](C)CO)C(=O)c2cc(C3=CCCC3)cnc2O[C@@H]1CN(C)Cc1ccc(C(=O)O)cc1	0	nt	-4	-1
COC(=O)c1c(-c2ccccc2)noc1C	-1	2	nt	11
COc1ccccc1-c1cnc2c(c1)C(=O)N([C@H](C)CO)C[C@@H](C)[C@@H](CN(C)CC1CCOCC1)O2	0	nt	4	2
CC(C)NC(=O)N(C)C[C@H]1Oc2c(NC(=O)Nc3ccc4c(c3)OCO4)cccc2C(=O)N([C@H](C)CO)C[C@H]1C	-3	nt	-2	-3
COC(=O)c1sccc1NC(=O)CC1C(=O)NCCN1C(=O)Nc1cc(Cl)ccc1OC (stereo not drawn)	0	-21	0	-22*
CCc1nn2cc(C(=O)c3cc(Cl)ccc3O)cnc2c1-c1ccc(F)cc1	-1	-2	nt	-18*
C[C@H]1CN([C@@H](C)CO)C(=O)Cc2cc(NC(=O)CCCCCC(=O)Nc3ccccc3N)ccc2O[C@@H]1CN(C)Cc1ccc2c(c1)OCO2	-1	nt	1	-6
Cc1cccc2c(N=Nc3ccc(S(=O)(=O)Nc4ccc(Cl)cc4)cc3[N+](=O)[O-])c(O)[nH]c12	9.7*	9	0	5
C[C@H]1Cn2cnc(C(=O)Nc3ccc(CNC(=O)OC(C)(C)C)cc3)c2C(=O)N1	4	-5	-1	16
CCOc1ccc(OCCSc2nc3ccccc3[nH]2)cc1	-4	-7	-5	-28*
Cc1cc(/C=N/NC(=O)COc2cccc3cccnc23)c(C)n1-c1ccc(O)cc1	nt	-6	nt	nt
COCC(=O)N1[C@@H](CO)[C@H](c2ccccc2)C12CN(C(=O)c1cccnc1)C2	nt	nt	nt	4
Cc1cc(-c2ccccc2)c2ccc(NC(=O)C(C)(C)C)nc2n1	2	45*	1	2
O=C(CSc1nc2ccc(Cl)cc2[nH]1)NCCc1ccccc1	-2	-3	nt	-9
COc1ccc2cc(CN(Cc3cccs3)Cc3nnnn3Cc3ccccc3)c(=O)[nH]c2c1	nt	nt	0	nt
Cc1ccc(S(=O)(=O)N(C)C)cc1NS(=O)(=O)c1ccc(Cl)s1	-3	-5	0	-45*
